Source: ChEMBL document CHEMBL4020827, “Targeting Multiple Effector Pathways in Pancreatic Ductal Adenocarcinoma with a G-Quadruplex-Binding Small Molecule” (J Med Chem, 2018)

Legend:
[1] = test system: PANC-1; assay: Effect on IQSEC1 gene expression in human PANC1 cells at 400 nM after 24 hrs by RNA sequence analysis relative to control; type: functional
Procedure, shortened: (§1)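 PANC-1 (0.35 x 10^6) or MIA PaCa-2 (1.5 x 10^6) cells seeded overnight in 60 mm plates, then exposed to 400 nM compound for 6 or 24 h; untreated cells as controls. Cells were mycoplasma-free and STR-certified. Differential expression by RNA-seq, called at FDR < 0.1.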

[2] = test system: Mus musculus; assay: Toxicity in CD-1 nude mouse xenografted with human MIAPaCa2 cells assessed as change in tumor ulceration at 15 mg/kg, iv administered twice weekly for 4 weeks measured for 40 days; type: organism-based; details: in vivo, 960 h
[3] = test system: MIA PaCa-2; assay: Effect on TEAD2 gene expression in human MIAPaCa2 cells at 400 nM after 6 hrs by RNA sequence analysis relative to control; type: functional
Procedure, shortened: (§2)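 RNA-seq: cells seeded overnight in 60 mm plates (PANC-1 0.35 x 10^6, MIA PaCa-2 1.5 x 10^6 cells/well), then exposed to 400 nM compound for 6 or 24 h against untreated controls. Cell lines mycoplasma-free by RNA-capture ELISA and STR-profiled. Differentially expressed genes called at FDR < 0.1.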

[4] = test system: MIA PaCa-2; assay: Effect on PLXNA1 gene expression in human MIAPaCa2 cells at 400 nM after 24 hrs by RNA sequence analysis relative to control; type: functional
[5] = test system: PANC-1; assay: Effect on GLI4 gene expression in human PANC1 cells at 400 nM after 6 hrs by RNA sequence analysis relative to control; type: functional; procedure, shortened: as §1
[6] = test system: MIA PaCa-2; assay: Effect on IGF2 gene expression in human MIAPaCa2 cells at 400 nM after 6 hrs by RNA sequence analysis relative to control; type: functional; procedure, shortened: as §1
[7] = test system: MIA PaCa-2; assay: Effect on PCK2 gene expression in human MIAPaCa2 cells at 400 nM after 6 hrs by RNA sequence analysis relative to control; type: functional
[8] = test system: MIA PaCa-2; assay: Effect on PFKL gene expression in human MIAPaCa2 cells at 400 nM after 24 hrs by RNA sequence analysis relative to control; type: functional
[9] = Toxicity in iv dosed CD-1 nude mouse assessed as death measured up to 72 hrs; type: organism-based; details: in vivo
Procedure, shortened: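 CD1 nude mice, two per group, given single IV doses in saline (10, 20, 30, 35, 40, 45, 50 and 60 mg/kg), with repeat dosing weekly. Watched for adverse effects for up to 72 h. Tolerated dose taken as highest cohort in which all mice survived without observed ill-effects.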

[10] = Binding affinity to 5'-FAM/3'-TAMRA labeled KRAS21 promoter G-quadruplex DNA (unknown origin) assessed as change in melting temperature at 1 uM by FRET assay
Procedure, shortened: (§3)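 FRET melting of FAM/TAMRA dual-labelled promoter G4 oligonucleotides, 400 nM, annealed at 95 °C for 10 min in 60 mM potassium cacodylate (pH 7.4) then cooled to RT. Ligand at 1 μM in solution with 50 mM K+. Fluorescence (ex 450–495, em 515–545 nm) read every 0.5 °C over 30–100 °C with a 30 sec hold per step. ΔTm from curve fitting; triplicate measurements.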

[11] = test system: PANC-1; assay: Effect on PRKCZ gene expression in human PANC1 cells at 400 nM after 24 hrs by RNA sequence analysis relative to control; type: functional; procedure, shortened: as §2
[12] = test system: MIA PaCa-2; assay: Effect on GLI2 gene expression in human MIAPaCa2 cells at 400 nM after 6 hrs by RNA sequence analysis relative to control; type: functional; procedure, shortened: as §1
[13] = test system: MIA PaCa-2; assay: Effect on IQSEC1 gene expression in human MIAPaCa2 cells at 400 nM after 24 hrs by RNA sequence analysis relative to control; type: functional; procedure, shortened: as §1
[14] = test system: PANC-1; assay: Effect on TP73 gene expression in human PANC1 cells at 400 nM after 6 hrs by RNA sequence analysis relative to control; type: functional; procedure, shortened: as §2
[15] = test system: MIA PaCa-2; assay: Effect on PFKFB4 gene expression in human MIAPaCa2 cells at 400 nM after 24 hrs by RNA sequence analysis relative to control; type: functional
[16] = test system: MIA PaCa-2; assay: Effect on PRDM16 gene expression in human MIAPaCa2 cells at 400 nM after 24 hrs by RNA sequence analysis relative to control; type: functional
[17] = test system: MIA PaCa-2; assay: Effect on ROBO3 gene expression in human MIAPaCa2 cells at 400 nM after 6 hrs by RNA sequence analysis relative to control; type: functional; procedure, shortened: as §2
[18] = test system: PANC-1; assay: Effect on ROBO3 gene expression in human PANC1 cells at 400 nM after 24 hrs by RNA sequence analysis relative to control; type: functional; procedure, shortened: as §2
[19] = test system: MIA PaCa-2; assay: Effect on CTBP1 gene expression in human MIAPaCa2 cells at 400 nM after 6 hrs by RNA sequence analysis relative to control; type: functional; procedure, shortened: as §1
[20] = Binding affinity to 5'-FAM/3'-TAMRA labeled HSP90B promoter G-quadruplex DNA (unknown origin) assessed as change in melting temperature at 1 uM by FRET assay
Procedure, shortened: (§4)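 FRET melting with FAM/TAMRA dual-labelled oligonucleotides at 400 nM, annealed at 95 °C for 10 min in 60 mM potassium cacodylate pH 7.4 and slowly cooled. Ligand final 1 μM; solution contains 50 mM K+. Fluorescence read every 0.5 °C over 30–100 °C with 30 s hold, excitation 450–495 nm and emission 515–545 nm. ΔTm from curve fitting, triplicate measurements.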

[21] = test system: PANC-1; assay: Effect on CBFA2T3 gene expression in human PANC1 cells at 400 nM after 24 hrs by RNA sequence analysis relative to control; type: functional; procedure, shortened: as §1
[22] = test system: MIA PaCa-2; assay: Effect on MAPK9 gene expression in human MIAPaCa2 cells at 400 nM after 24 hrs by RNA sequence analysis relative to control; type: functional
[23] = test system: MIA PaCa-2; assay: Effect on PAK1 gene expression in human MIAPaCa2 cells at 400 nM after 6 hrs by RNA sequence analysis relative to control; type: functional
[24] = test system: PANC-1; assay: Effect on SHC2 gene expression in human PANC1 cells at 400 nM after 6 hrs by RNA sequence analysis relative to control; type: functional; procedure, shortened: as §2
[25] = test system: MIA PaCa-2; assay: Effect on IGF2 gene expression in human MIAPaCa2 cells at 400 nM after 24 hrs by RNA sequence analysis relative to control; type: functional; procedure, shortened: as §1
[26] = test system: MIA PaCa-2; assay: Effect on PARD6A gene expression in human MIAPaCa2 cells at 400 nM after 24 hrs by RNA sequence analysis relative to control; type: functional
[27] = Selectivity ratio of IC50 for human MCF7 cells to IC50 for human MIAPaCa2 cells; type: functional
[28] = test system: WI-38; assay: Growth inhibition of human WI38 cells after 96 hrs by SRB assay; type: cell-based; details: WI-38, 96 h
[29] = Binding affinity to 5'-FAM/3'-TAMRA labeled HSP90A promoter G-quadruplex DNA (unknown origin) assessed as change in melting temperature at 1 uM by FRET assay; procedure, shortened: as §3
[30] = Binding affinity to 5'-FAM/3'-TAMRA labeled T-loop duplex DNA (unknown origin) assessed as change in melting temperature at 1 uM by FRET assay; procedure, shortened: as §4
[31] = test system: PANC-1; assay: Effect on GLI4 gene expression in human PANC1 cells at 400 nM after 24 hrs by RNA sequence analysis relative to control; type: functional; procedure, shortened: as §1

## O=C1c2ccc3c4c(c(NCCN5CCCC5)cc(c24)C(=O)N1CCCN1CCOCC1)C(=O)N(CCCN1CCOCC1)C3=O
[1]
  log2FC: -0.5
[2]
  Activity: Non-Toxic
[3]
  log2FC: -0.65
[4]
  log2FC: -1.56
[5]
  log2FC: -1.26
[6]
  log2FC: -2.72
[7]
  log2FC: 0.26
[8]
  log2FC: -1.18
[9]
  MTD at 72 h: 45 to 50 mg/kg
[10]
  ΔTm: 11 °C
[11]
  log2FC: -1.23
[12]
  log2FC: -1.17
[13]
  log2FC: -0.53
[14]
  log2FC: -1.44
[15]
  log2FC: -0.93
[16]
  log2FC: -3.39
[17]
  log2FC: -0.86
[18]
  log2FC: -0.85
[19]
  log2FC: -0.52
[20]
  ΔTm: 12.7 °C
[21]
  log2FC: -2.25
[22]
  log2FC: -0.6
[23]
  log2FC: -0.59
[24]
  log2FC: -0.52
[25]
  log2FC: 0.72
[26]
  log2FC: -1.4
[27]
  Ratio IC50: >20
[28]
  IC50: 1190 nM
[29]
  ΔTm: 15.7 °C
[30]
  ΔTm: 0.6 °C
[31]
  log2FC: -1.71
